# Assay outcomes (PubChem)
# Shown are actives, neighbours in structure and some others; about 1.4% of the full set was active somewhere.
# SR-BI DiI inh: mouse SR-BI HDL lipid transfer inhibition; ldlA[mSR-BI] CHO cells, DiI-HDL uptake fluorescence, 3 h; AID 488896; 320,000 tested, 0.96% active; inhibition, % at 12.5 µM;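 active means mean replicate inhibition of at least 70% and a set share of replicates each scoring 70 or more; inconclusive means meets just one of the two criteria; inactive means fails both criteria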
# PKA-R1A activ: PKA-R1A complex activation; PKA-R1A dissociation, Cy5-IP20 fluorescence polarization; scaled: DMSO 0%, 113 µM cGMP 100%; activation, % at 11.4 µM; 340,000 tested, 0.083% active; AID 504707;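 active means percent activation above the mean of all tested compounds plus 3 SD, cut at about 19% in these data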;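 further: higher means more PKAc released from R1A so a rise in polarization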
# PKA-R2B activ: activators of human PKA-R2B complex | P22694+P31323 | PKA-R2B holoenzyme dissociation, Cy5-IP20 fluorescence polarization; R2B truncated from residue 108, S112A mutant; 0% DMSO only, 100% 113 µM cGMP | activation, % at 11.4 µM | 340,000 tested, 0.079% active | AID 504700;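 active means activation above a cutoff set at the mean over all compounds plus 3 SD, cut at about 18% in these data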;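 further: higher means more holoenzyme dissociation and a rise in polarization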
# Target sequence (P31323 whole entry, looked up, other chains not shown, the tested form may be a part): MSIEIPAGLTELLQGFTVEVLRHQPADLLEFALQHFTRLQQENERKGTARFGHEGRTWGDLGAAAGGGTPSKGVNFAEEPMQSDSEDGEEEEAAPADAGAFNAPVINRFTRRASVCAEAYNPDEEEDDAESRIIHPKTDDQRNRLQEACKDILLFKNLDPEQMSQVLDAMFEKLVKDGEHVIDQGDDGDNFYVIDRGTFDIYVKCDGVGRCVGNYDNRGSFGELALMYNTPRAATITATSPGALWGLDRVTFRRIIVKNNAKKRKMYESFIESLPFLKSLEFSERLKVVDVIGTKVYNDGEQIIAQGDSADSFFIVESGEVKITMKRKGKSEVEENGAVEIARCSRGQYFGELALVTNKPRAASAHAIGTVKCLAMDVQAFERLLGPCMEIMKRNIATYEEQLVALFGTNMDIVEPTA
# SR-BI uptake up: activators of SR-BI mediated HDL lipid uptake | CHO ldlA[mSR-BI] cells, DiI-HDL uptake fluorescence, 3 h; 100 = double the neutral-control signal | activation, % at 12.5 µM | 320,000 tested, 0.096% active | AID 504775;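 active means mean replicate activation of at least 60% and every replicate at or above 60%; inconclusive means mean or all-replicate condition met, but not both; inactive means mean below 60% and not all replicates reaching 60%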
#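 System: LDL receptor-deficient CHO ldlA cells overexpressing murine SR-BI | Timing: 3 h uptake period with compound, 37 °C | Medium: HEPES-buffered (25 mM, pH 7.4) F12 plus 0.5% BSA | Dosing: Single-point compound dose | Signal: Bottom-read fluorescence, 550/595 nm | Read-out: Retained DiI signal reflecting DiI-HDL uptake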
# Vif imaging: HIV Vif inhibition. HEK293T cells, Vif self-association by quenched fluorescence, imaging, 24 h. inhibition, % at 7.49 µM. 340,000 tested, 0.35% active; in the data active means inhibition above about 50%, passing the limit was not always enough; inconclusive means no clear call, values can overlap the other calls; inactive means below about 31%
# Numbers stand for hits; . = inactive; ? = inconclusive; / = no result given.
SMILES,SR-BI DiI inh,PKA-R1A activ,PKA-R2B activ,SR-BI uptake up,Vif imaging
COc1cc(NC(=O)c2cccc(C)c2)ccc1NC(=O)c1cc2ccccc2o1,85,.,.,.,.
Cc1nnc(NC(=O)CSc2nnc(NC(=O)C(C)(C)C)s2)s1,.,.,.,.,75.4
Cc1c(C)n(Cc2ccc(F)cc2)c2ccc(C(=O)NCCN3CCOCC3)cc12,.,.,.,.,.
Cc1ccccc1C(=O)N1CCc2cc(-c3csc(NC(=O)CN4CCCC4)n3)ccc21,.,.,.,.,.
CC(=O)c1ccc2cccc3c2c1N=CN3C,.,.,.,.,67
COc1ccc(OC)c(-c2cc(C(=O)Nc3cccc(Cl)c3)no2)c1,93.9,.,.,.,/
O=C(c1cccs1)N1CCOCC1,.,.,.,.,.
Cc1ccc(S(=O)(=O)c2cnc(-c3ccccc3)nc2N2CCCCC2)cc1,.,.,.,.,.
COc1ccc(C(=O)N/N=C/c2ccccc2C(=O)O)cc1OC,/,.,.,/,.
COc1ccc(OC)c(CN2CCN(C(=O)c3ccc(C)c(S(=O)(=O)Nc4ccccc4OC)c3)CC2)c1,77.4,.,.,.,.
c1ccc(CNc2nc(NCc3ccccc3)c3sccc3n2)cc1,/,/,/,/,.
Cc1cccc(C)c1NC(=O)COc1ccc2c(C)c(Cc3ccccc3)c(=O)oc2c1C,.,.,.,?,53.2
O=C(NNC(=O)C1CCN(S(=O)(=O)c2ccccc2)CC1)c1ccccc1O,83,.,.,.,.
CC1CCN(CC(=O)Nc2ccc(C(=O)N3CCCCC3)cc2)CC1,.,.,.,.,.
O=c1ccc2cc3c([nH]c4ccc(Br)cc43)oc-2c1O,87.8,.,.,.,.
O=C(NNC(=O)c1ccccc1O)c1ccc(Cl)c(S(=O)(=O)N2CCCCC2)c1,103,.,.,.,.
COc1ccc(CN2C[C@@H](CO)O[C@@H](n3cnc4c(N5CCN(CCO)CC5)ncnc43)C2)cc1,/,/,/,/,.
OC[C@H]1O[C@@H](n2cnc3c(NC4CCCC4)ncnc32)[C@H](O)[C@@H]1O,.,.,.,.,67.1
COc1ccc(NC(=O)C(=O)N/N=C/c2cc(C)n(-c3cccc(Cl)c3Cl)c2C)c(OC)c1,72,.,.,.,.
COc1cc(OC)c(NC(=O)c2cc3ccccc3cc2O)cc1Cl,94,.,.,.,.
COc1ccc(N2CCN(CCNC(=O)Nc3ccc([N+](=O)[O-])cc3OC)CC2)cc1,76,.,.,.,.
O=C(NCc1ccccc1Cl)C1CCN(S(=O)(=O)c2ccc(N3CCCC3=O)cc2)CC1,113.8,.,.,/,.
O=C(NNC(=O)C1CCN(S(=O)(=O)c2c(Cl)cccc2Cl)CC1)c1ccccc1O,103,.,.,.,.
COc1cc(Cl)cc(/C=N\NC(=O)c2ccc3c(c2)OCO3)c1O,/,.,.,/,/
Cc1ccc(NS(=O)(=O)c2cc([N+](=O)[O-])ccc2NNC(=S)Nc2cccc(Cl)c2)c(C)c1,95,.,.,.,.
SMILES,SR-BI DiI inh,PKA-R1A activ,PKA-R2B activ,SR-BI uptake up,Vif imaging
CN(C)c1nc(N2CCN(c3ccccc3)CC2)c(C#N)c(=O)o1,.,.,.,.,.
O=S(=O)(c1ccccc1)c1cnc(-c2ccccc2)nc1N1CCCC1,85.2,.,.,.,.
COc1ccc(/C=C/C(=O)Oc2cccc(/C=N/NC(=O)c3cccc(F)c3)c2)cc1,73,.,.,.,.
O=[N+]([O-])c1cccc(C2CC(c3ccccc3)=NN2c2ccccc2)c1 (centres undefined),.,.,.,.,.
COc1ccc2[nH]cc(CCNC(=O)CS(=O)(=O)Cc3ccccc3)c2c1,/,.,.,/,.
COc1ccc2c(c1)CCc1sc(NC(=O)c3ccco3)nc1-2,.,.,.,.,.
CC(C)(C)c1ccc(OCc2ccc(C(=O)N/N=C3\CC4CC=CC34)cc2)cc1 (centres undefined),79,.,.,.,.
O=C(COC(=O)C1CCCCC1)Nc1cccc(F)c1,.,.,.,.,.
CCN1CCN(Cc2cc(=O)oc3cc(C)cc(C)c23)CC1,.,.,.,.,.
COc1ccc2c(c1)N(C)/C(=C1/SC(=NCc3ccccc3)N(c3ccccc3)C1=O)S2,.,.,.,.,170
O=[N+]([O-])c1ccc(O)c(/C=N/Nc2ccc(Cl)nn2)c1,106,.,.,.,.
CCOC(=O)C1=C(CP(=O)(c2ccccc2)c2ccccc2)NC(=O)NC1c1ccc(OC)cc1 (centres undefined),.,.,.,.,.
COc1ccc(OC)c(-c2cc(C(=O)Nc3cc(C)on3)no2)c1,?,.,.,.,62.7
Cc1ccc(-c2nc(CN(C)Cc3ccc4nccnc4c3)c(C)o2)s1,.,.,.,.,.
CC(/C=C/c1ccc2c(c1)OCO2)=N/NC(=O)c1ccncc1,.,.,.,.,.
O=C(c1nc2ccc(Cl)cn2c1CN1CCC[C@H]1CO)N1CCCCCCC1,.,.,.,.,.
CCOc1ccc(C(=O)CCC(=O)N(CC)CC(=O)Nc2c(F)cccc2F)cc1,.,.,.,.,.
Cc1ccnc(NC(=O)c2cccc(NC(=O)c3ccc(Cl)cc3)c2)c1,89,.,.,.,.
CCOC(=O)c1c(C)[nH]c(C(=O)OCC(=O)Nc2sccc2C(N)=O)c1C,.,.,.,.,/
CCOC(=O)c1c(C)[nH]c(-c2csc(C)n2)c1C,.,.,.,.,.
O=C(/C=C/c1ccc(OCc2ccccc2)c(OCc2ccccc2)c1)c1cccnc1,83.7,.,.,.,.
CC1N(C)c2cc(NC(=O)c3cccs3)c(P(=O)(Nc3ccc([N+](=O)[O-])cc3)N3CCOCC3)cc2C1(C)C (centres undefined),.,.,.,.,.
CC(C)N(C(=O)Cn1cc(S(=O)(=O)CC(=O)NCc2ccc(F)cc2)c2ccccc21)C(C)C,.,.,.,.,.
COc1ccccc1C(O)(C(=O)NN(C(=O)c1ccccc1)c1ccccc1C)c1cccs1 (centres undefined),.,.,.,.,52.1
COc1ccccc1Cc1nc2ccccc2n1S(=O)(=O)c1ccc(Cl)cc1,.,.,.,.,.
COc1ccc(-c2csc(C(C)(O)c3cccnc3)n2)cn1 (centres undefined),/,/,/,/,.
NC(=O)c1ccc(NC(=O)COC(=O)/C=C/c2ccc3c(c2)OCO3)cc1,/,.,.,/,.
O=[N+]([O-])c1cccc(/C=N/Nc2cc(Cl)nc(-c3ccccc3)n2)c1,74,.,.,.,.
N#Cc1ccccc1NC(=O)CNc1ccccc1N1CCCCC1,81,.,.,.,.
Cc1sc(NC(=O)c2ccco2)nc1-c1ccc2c(c1)CC(C)N2C(=O)C1CC1 (centres undefined),79,.,.,.,.
